Laboratory results: ChEMBL document CHEMBL4028867, “Design, Synthesis, and Characterization of N-Oxide-Containing Heterocycles with in Vivo Sterilizing Antitubercular Activity” (J Med Chem, 2017)
Values after ≈ are worked out from the molar mass of the structure shown. Active and inactive are the calls of the source. The calls are words filed in the database; no cut-off is given here.

How the values were obtained:
[1] = Selectivity index, ratio of IC50 for human MRC5 cells to IC50 for replicating stage Mycobacterium tuberculosis H37Rv ATCC 27294; format: toxicity; settings: read-out: Selectivity Index
MRC5 = experiment: Cytotoxicity against human MRC5 cells assessed as reduction in cell viability after 24 hrs by fluorescence assay; format: cell-based; settings: MRC5, 24 h
In short: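 MRC-5 human lung fibroblasts; cytotoxicity reported as IC50.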

[2] = tested on: Mycobacterium tuberculosis; experiment: Antitubercular activity against replicating stage Mycobacterium tuberculosis H37Rv ATCC 27294 after 7 days by Resazurin microtiter assay; format: functional; settings: H37Rv ATCC 27294, 168 h
[3] = n-Octanol/water partition coefficient, log P of the compound by HPLC analysis; format: physicochemical
In short: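 Log P from n-octanol/water partition coefficient determined by HPLC method.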

Candida albicans = experiment: Antimicrobial activity against Candida albicans ATCC 10231 at 200 uM incubated for 48 hrs; format: functional
Escherichia coli = experiment: Antimicrobial activity against Escherichia coli ATCC 25922 at 200 uM incubated for 16 hrs; format: functional
Staphylococcus aureus = experiment: Antimicrobial activity against Staphylococcus aureus ATCC 29213 at 200 uM incubated for 16 hrs; format: functional
[4] = tested on: Mycobacterium tuberculosis; experiment: Antitubercular activity against dormant stage Mycobacterium tuberculosis H37Rv ATCC 27294 incubated for 10 days in anaerobic condition followed by incubation for 28 hrs in ambient gaseous condition measured after day 11 by two fold serial dilution assay; format: functional
[5] = tested on: Mycobacterium tuberculosis; experiment: Antitubercular activity against Mycobacterium tuberculosis H37Rv ATCC 27294 under acidic pH 6 condition; format: functional
[6] = tested on: Mycobacterium tuberculosis; experiment: Growth inhibition of Mycobacterium tuberculosis H37Rv exposed to plasma from BALB/c mouse treated with 20 mg/kg, po administered through microemulsion vehicle as single oral dose per gavage after 4 hrs by Resazurin microtiter assay; format: functional; settings: read-out: GI
In short: (§1)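 The microemulsion was 10% cholesterol, 10% phosphatidylcholine/sodium oleate/polyoxyl 40 hydrogenated castor oil (3:6:8) and 80% phosphate buffer pH 7.4. Plasma taken at 0.3, 1, 2 or 4 h was tested by REMA for % Mtb growth inhibition, and plasma level was estimated against the in-vitro REMA MIC.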

[7] = tested on: Mycobacterium tuberculosis; experiment: Growth inhibition of Mycobacterium tuberculosis H37Rv exposed to plasma from BALB/c mouse treated with 20 mg/kg, po administered through microemulsion vehicle as single oral dose per gavage after 1 hr by Resazurin microtiter assay; format: functional; settings: read-out: GI; in short: as §1
[8] = tested on: Mycobacterium tuberculosis; experiment: Growth inhibition of Mycobacterium tuberculosis H37Rv exposed to plasma from BALB/c mouse treated with 20 mg/kg, po administered through carboxymethylcellulose vehicle as single oral dose per gavage after 0.3 hrs by Resazurin microtiter assay; format: functional; settings: read-out: GI; in short: as §1
[9] = tested on: Mycobacterium tuberculosis; experiment: Antitubercular activity against Mycobacterium tuberculosis H37Rv ATCC 27294 under normal pH 6.8 condition; format: functional
[10] = tested on: Mycobacterium tuberculosis; experiment: Growth inhibition of Mycobacterium tuberculosis H37Rv exposed to plasma from BALB/c mouse treated with 20 mg/kg, po administered through microemulsion vehicle as single oral dose per gavage after 0.3 hrs by Resazurin microtiter assay; format: functional; settings: read-out: GI; in short: as §1
[11] = tested on: Mycobacterium tuberculosis; experiment: Growth inhibition of Mycobacterium tuberculosis H37Rv exposed to plasma from BALB/c mouse treated with 20 mg/kg, po administered through carboxymethylcellulose vehicle as single oral dose per gavage after 1 hr by Resazurin microtiter assay; format: functional; settings: read-out: GI; in short: as §1
[12] = tested on: Mycobacterium tuberculosis; experiment: Growth inhibition of Mycobacterium tuberculosis H37Rv exposed to plasma from BALB/c mouse treated with 20 mg/kg, po administered through carboxymethylcellulose vehicle as single oral dose per gavage after 2 hrs by Resazurin microtiter assay; format: functional; settings: read-out: GI; in short: as §1
[13] = tested on: Mycobacterium tuberculosis; experiment: Growth inhibition of Mycobacterium tuberculosis H37Rv exposed to plasma from BALB/c mouse treated with 20 mg/kg, po administered through microemulsion vehicle as single oral dose per gavage after 2 hrs by Resazurin microtiter assay; format: functional; settings: read-out: GI; in short: as §1
[14] = tested on: Mycobacterium tuberculosis; experiment: Growth inhibition of Mycobacterium tuberculosis H37Rv exposed to plasma from BALB/c mouse treated with 20 mg/kg, po administered through carboxymethylcellulose vehicle as single oral dose per gavage after 4 hrs by Resazurin microtiter assay; format: functional; settings: read-out: GI; in short: as §1

Row | SMILES | selectivity ratio [1] | IC50 (MRC5) [µM] | MIC90 [2] [µM] | logP [3] | other results
1 | N#Cc1c(-c2ccco2)[n+]([O-])c2ccc(C3OCCO3)cc2[n+]1[O-] | 6.8 | 35.7 | 5.2 (≈ 1.69 µg/mL) | 2 | 
2 | O=C(N/N=C/c1ccc2no[n+]([O-])c2c1)c1ccc([N+](=O)[O-])cc1 |  |  | 5.29 (≈ 1.73 µg/mL) | 0.9 | Activity (Candida albicans): inactive; Activity (Escherichia coli): inactive; Activity (Staphylococcus aureus): inactive
3 | N#Cc1c(-c2ccccc2)[n+]([O-])c2ccc(C3OCCO3)cc2[n+]1[O-] | 0.9 | 31.9 | 30.8 (≈ 10.3 µg/mL) | 0.7 | 
4 | CC(C)(C)c1ccc(C(=O)N/N=C/c2ccc3no[n+]([O-])c3c2)cc1 | 6.3 | 25.2 | 3.9 (≈ 1.32 µg/mL) | 3.8 | 
5 | COc1ccc(-c2c(C#N)[n+]([O-])c3cc(C4OCCO4)ccc3[n+]2[O-])cc1 | 1.2 | 15 | 12 (≈ 4.38 µg/mL) | 1.4 | 
6 | O=C(N/N=C/c1ccc2no[n+]([O-])c2c1)c1ccccc1O |  |  | > 62 | 1.3 | 
7 | Nc1ccc(C(=O)N/N=C/c2ccc3no[n+]([O-])c3c2)cc1 | 78.9 | 841 | 10.7 (≈ 3.17 µg/mL) | 1.2 | Activity (Candida albicans): inactive; MIC90 [4]: > 10 µM; Activity (Escherichia coli): inactive; Activity (Staphylococcus aureus): inactive
8 | N#Cc1c(-c2ccccc2)[n+]([O-])c2ccc(/C=N/NC(=O)c3ccncc3)cc2[n+]1[O-] | 0.5 | 21 | 39.7 (≈ 16.3 µg/mL) | 1 | 
9 | Nc1ccccc1C(=O)N/N=C/c1ccc2no[n+]([O-])c2c1 | 9.9 | 122 | 12.3 (≈ 3.66 µg/mL) | 2 | 
10 | NNC(=O)c1ccncc1 [ISONIAZID] |  |  | 0.1 (≈ 0.0137 µg/mL) |  | MIC90 [4]: 1.11 µM (≈ 0.152 µg/mL)
11 | O=C(N/N=C/c1ccc2no[n+]([O-])c2c1)c1ccc(O)cc1 |  |  | > 62 | 1.2 | Activity (Candida albicans): inactive; Activity (Escherichia coli): inactive; Activity (Staphylococcus aureus): inactive
12 | Cc1ccc(-c2c(C#N)[n+]([O-])c3cc(C4OCCO4)ccc3[n+]2[O-])cc1 | 1.1 | 17.2 | 16.5 (≈ 5.76 µg/mL) | 1.6 | 
13 | O=C(N/N=C/c1ccc2no[n+]([O-])c2c1)c1cccc(O)c1 |  |  | > 62 | 1.2 | 
14 | NC(=O)c1c(COc2cccc(/C=N/NC(=O)c3ccncc3)c2)no[n+]1[O-] | 3200 | 1280 | 0.4 (≈ 0.153 µg/mL) | 1.3 | MIC90 [4]: 4.2 µM (≈ 1.61 µg/mL)
15 | NC(=O)c1c(COc2ccccc2/C=N/NC(=O)c2ccncc2)no[n+]1[O-] | 2030 | 854 | 0.42 (≈ 0.161 µg/mL) | 1.3 | MIC90 [4]: 7.72 µM (≈ 2.95 µg/mL)
16 | N#Cc1c(-c2ccc(F)cc2)[n+]([O-])c2ccc(C3OCCO3)cc2[n+]1[O-] | 0.9 | 21.8 | 24.3 (≈ 8.59 µg/mL) | 1.3 | 
17 | O=C(N/N=C/c1ccc2no[n+]([O-])c2c1)c1ccccc1 | 15.6 | 130 | 8.3 (≈ 2.34 µg/mL) | 2.2 | 
18 | N#Cc1c(-c2cccs2)[n+]([O-])c2ccc(C3OCCO3)cc2[n+]1[O-] | 1.4 | 17.3 | 12.1 (≈ 4.13 µg/mL) | 1.9 | 
19 | N#Cc1c(-c2ccc(OC(F)(F)F)cc2)[n+]([O-])c2ccc(C3OCCO3)cc2[n+]1[O-] | 4.3 | 66.8 | 15.4 (≈ 6.46 µg/mL) | 2.2 | 
20 | N#Cc1c(-c2ccc(Cl)cc2)[n+]([O-])c2ccc(C3OCCO3)cc2[n+]1[O-] | 0.8 | 12.6 | 16.2 (≈ 5.99 µg/mL) | 1.8 | 
21 | NC(=O)c1c(COc2ccc(/C=N/NC(=O)c3ccncc3)cc2)no[n+]1[O-] | 2700 | 1160 | 0.43 (≈ 0.164 µg/mL) | 1.3 | MIC90 [4]: 2.04 µM (≈ 0.78 µg/mL)
22 | Nc1cccc(C(=O)N/N=C/c2ccc3no[n+]([O-])c3c2)c1 | 4.6 | 82.1 | 17.8 (≈ 5.29 µg/mL) | 1.4 | 
23 | CO[C@H]1/C=C/O[C@@]2(C)Oc3c(C)c(O)c4c(O)c(c(/C=N/N5CCN(C)CC5)c(O)c4c3C2=O)NC(=O)/C(C)=C\C=C\[C@H](C)[C@H](O)[C@@H](C)[C@@H](O)[C@@H](C)[C@H](OC(C)=O)[C@@H]1C [RIFAMPIN] |  |  |  |  | MIC90 [5]: 0.02 µM (≈ 0.0165 µg/mL); inhibition in vivo at 20 mg/kg [6]: 91%; inhibition in vivo at 20 mg/kg [7]: 63%; inhibition in vivo at 20 mg/kg [8]: 73.7%; MIC90 [9]: 0.05 µM (≈ 0.0411 µg/mL); inhibition in vivo at 20 mg/kg [10]: 66.3%; inhibition in vivo at 20 mg/kg [11]: 84%; inhibition in vivo at 20 mg/kg [12]: 62.3%; inhibition in vivo at 20 mg/kg [13]: 76.3%; inhibition in vivo at 20 mg/kg [14]: 68%
